aDG glyco up: increases alpha dystroglycan glycosylation; Pro5-aDG cells, alpha-DG glycosylation AlphaScreen (IIH6); 0% Pro5, 100% B10-LARGE cell signal; activation, % at 10 µM; 360,000 tested, 0.22% active; AID 624168;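 active means activation of at least 8% versus controls, or a plate z-score of at least 8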;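 further: Pro5 are CHO cells carrying HIG-tagged alpha-DG that lacks glycosylation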
UCH37 DUB inh: blocks the human deubiquitinase UCH37. purified proteasome/UCH37, Ub-AMC cleavage fluorescence. inhibition, % (no concentration beside the values). 330,000 tested, 0.33% active. AID 588478;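 active means mean inhibition over replicate wells above about 20%, limit read from the data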
Target sequence (Q9Y5K5 whole entry, looked up): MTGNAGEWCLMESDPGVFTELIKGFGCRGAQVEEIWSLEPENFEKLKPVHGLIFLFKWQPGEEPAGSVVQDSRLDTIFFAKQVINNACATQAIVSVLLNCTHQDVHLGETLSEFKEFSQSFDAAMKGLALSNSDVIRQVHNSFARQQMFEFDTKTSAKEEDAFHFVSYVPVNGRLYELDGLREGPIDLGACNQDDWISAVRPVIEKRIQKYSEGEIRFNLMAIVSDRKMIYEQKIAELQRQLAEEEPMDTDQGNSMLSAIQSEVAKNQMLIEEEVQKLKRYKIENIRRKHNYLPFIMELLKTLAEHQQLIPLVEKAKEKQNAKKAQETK
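Material: human UCH37 enzyme supplied as purified proteasome complex. Measure: % inhibition of Ub-AMC cleavage fluorescence. Medium: pH 7.4 Tris-HCl (50 mM) with ovalbumin, ATP-MgCl2, DTT. Times: 30 min preincubation with enzyme, 25 min cleavage at room temperature. Detection: AMC fluorescence intensity at 355/460 nm.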
HKDC1 inh: blocks human hexokinase HKDC1 activity; Q2TB90; recombinant HKDC1, G6PDH/diaphorase resazurin coupled fluorescence; inhibition, % at 20 µM; 340,000 tested, 0.16% active; AID 493160;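 active means inhibition above about 35% when tested at 20 µM, limit read from the data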
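Assay system – recombinant HKDC1 (HK5) hexokinase enzyme, produced in-house · Input – HKDC1 at 5 µg/mL · Reagent – glucose plus 1 mM ATP as hexokinase substrates · Timing – 90 min reaction incubation at room temperature, dark · Measured by – G6PDH/diaphorase-coupled fluorescence, 1 mM NADP, 100 µM resazurin, 525/613 nm · Benchmarks – DMSO-enzyme wells negative, buffer-substituted wells positive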
Beta2AR agonist: activates human beta-2 adrenergic receptor causing internalization; AID 504454; P07550; 340,000 tested, 0.43% active; Am2.2-beta2AR cells, FAP receptor internalization, flow cytometry; response, % (concentration not given with the values);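 active means response above a set limit, near 3 SD of response in nonfluorescent compounds, cut at about 42% in these data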
Target sequence (P07550 whole entry, looked up): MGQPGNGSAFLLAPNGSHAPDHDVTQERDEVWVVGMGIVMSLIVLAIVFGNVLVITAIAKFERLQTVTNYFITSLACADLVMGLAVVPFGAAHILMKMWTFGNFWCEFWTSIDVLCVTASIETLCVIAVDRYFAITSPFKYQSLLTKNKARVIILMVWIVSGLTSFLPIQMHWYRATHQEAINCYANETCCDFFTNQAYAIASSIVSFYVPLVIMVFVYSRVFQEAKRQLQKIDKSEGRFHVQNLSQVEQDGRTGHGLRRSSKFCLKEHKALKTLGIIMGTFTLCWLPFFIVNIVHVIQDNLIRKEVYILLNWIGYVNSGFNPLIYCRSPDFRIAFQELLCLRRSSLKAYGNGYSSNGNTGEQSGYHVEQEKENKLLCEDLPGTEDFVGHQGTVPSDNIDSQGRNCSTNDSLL
PfGluPho inh: PfG6PD (Plasmodium falciparum) enzyme inhibition; 350,000 tested, 0.78% active; AID 504690; PfGluPho enzyme, NADPH resazurin-diaphorase fluorescence; inhibition, % at 20 µM;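 active means inhibition reaching at least a set limit at 20 µM in the primary screen, cut at about 59% in these data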
H9c2 protect: modulators protecting cardiomyocytes from myocardial damage. 360,000 tested, 0.63% active. protection from H2O2 cell death, % at 20 µM. H9c2 cardiomyocytes, H2O2 injury protection, ATPLite, 2 h;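 active means compounds giving at least 50% protection of heart cells from peroxide-induced death in the single-dose screen, raw or plate-pattern-corrected value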
PfGluPho conf: confirmation of Plasmodium falciparum G6PD inhibitors; shares compounds with PfGluPho inh; recombinant PfGluPho, NADPH-diaphorase-resazurin fluorescence; inhibition, % at 20 µM; 2,400 tested, 34% active;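 active means inhibition of at least 50% at 20 µM in any single replicate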
Diaph ctr 10uM: counter-screen for P. falciparum G6PD inhibitors: diaphorase inhibitors, oxidizers; 820 tested, 39% active; AID 504862; shares compounds with PfGluPho inh; diaphorase-coupled resazurin reduction, fluorescence, NADPH 10 uM; inhibition, % at 20 µM;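 active means average inhibition reaching 50% or more with the compound at 20 µM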;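 further: resorufin red fluorescence formed as diaphorase reduces resazurin using NADPH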
Diaph ctr 30uM: counter-screen for P. falciparum G6PD inhibitors: diaphorase inhibitors, oxidizers; shares compounds with PfGluPho inh; Diaphorase/resazurin coupled assay, resorufin fluorescence, 30 uM NADPH; inhibition, % at 20 µM; 820 tested, 29% active;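 active means inhibition averaging 50% or more, tested at 20 µM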
Numbers stand for hits; - = inactive; . = no result given. Most compounds without a hit are left out; they make up all but 2.1% or so of the library.

SMILES	aDG glyco up	UCH37 DUB inh	HKDC1 inh	Beta2AR agonist	PfGluPho inh	H9c2 protect	PfGluPho conf	others
CSc1nc(Oc2ccccc2)c2sccc2n1	-	-	-	-	-	-	.
COc1cc(/C=N/N2CCN(Cc3ccc(C)cc3)CC2)cc(OC)c1O	-	.	-	-	79	-	-
Cc1c(C=NNC(=O)c2cccc(F)c2)cnn1C	.	-	.	.	.	.	.
Cc1ccc(S(=O)(=O)NN=Cc2ccc(OS(=O)(=O)c3ccc(C)c([N+](=O)[O-])c3)cc2)cc1	.	-	.	.	.	.	.
COc1cc(C(=O)ON=C2C=C(C)C(=O)C(C)=C2)cc(OC)c1OC	-	-	-	-	80.0	-	63.8	Diaph ctr 10uM=-;Diaph ctr 30uM=-
COc1ccc(-n2sc3ccccc3c2=O)cc1	-	.	.	.	125	-	109	Diaph ctr 10uM=-;Diaph ctr 30uM=-
CC(SCC(=O)Nc1ccccc1)c1nc2ccccc2c(=O)[nH]1 (stereo not drawn)	-	-	-	-	60	-	51	Diaph ctr 10uM=-;Diaph ctr 30uM=-
CCc1ccc(Nc2cc(C)nc3ncnn23)cc1	-	-	-	-	-	-	.
COc1cc(/C=C/C(=O)c2ccc([N+](=O)[O-])o2)ccc1O	-	-	-	-	77	-	60	Diaph ctr 10uM=-;Diaph ctr 30uM=-
COc1ccc(C=NNC(=O)c2cccc(Br)c2)cc1COc1ccccn1	.	-	.	.	.	.	.
C=CCOc1ccc(CNc2ccc3[nH]c(=O)[nH]c3c2)cc1OC	-	-	-	-	85	-	66	Diaph ctr 10uM=-;Diaph ctr 30uM=-
COc1ccc(/C=N/Nc2ccc([N+](=O)[O-])cc2)cc1O	-	.	-	-	81	-	-
O=C1Cc2ccccc2C(=O)N1	-	.	.	.	.	.	.
COc1ccccc1C(=O)N=c1sc2c(C)ccc(OC)c2n1C	-	-	-	-	62.8	-	-
CC(=O)Nc1ccc(NC(=O)COC(=O)c2ccc(C)s2)cc1	-	-	-	-	-	-	.
COC1C=CC(CNC(=O)c2cc3c(=O)n4cccc(C)c4nc3n2C)(OC)O1 (stereo not drawn)	-	-	-	-	79	-	-
O=C(Nc1ccc(N2CCOCC2)c(S(=O)(=O)Nc2ccc(Cl)cc2)c1)c1ccc(=O)[nH]n1	-	-	-	-	-	-	.
O=C(NC1CCCCCC1)C(=S)N1CCOCC1	-	-	-	-	59.1	-	-
c1ccc(C2=Nn3c(Cn4nnc5ccccc54)nnc3SC2)cc1	-	-	-	-	-	-	.
CCCC(=O)Nc1sc(Cc2ccccc2)c(C)c1C(N)=O	-	-	-	-	59	-	-
O=[N+]([O-])c1ccc(C2CN=C(Nc3ccccc3)S2)cc1 (stereo not drawn)	-	-	-	-	-	-	.
Cc1nc2ccccn2c1-c1ccnn1S(=O)(=O)c1ccc(F)cc1	-	-	-	-	77	-	56	Diaph ctr 10uM=-;Diaph ctr 30uM=59
CC(=NNC(=O)Nc1ccccc1)c1ccc(C)cc1	.	-	.	.	.	.	.
CC1CCCC(C)N1N=Cc1ccccc1F (stereo not drawn)	.	-	.	.	.	.	.
Cc1cccc(C(=O)Oc2ccc(C=NNC(=O)c3cc(O)cc(O)c3)cc2)c1	.	-	.	.	.	.	.
SMILES	aDG glyco up	UCH37 DUB inh	HKDC1 inh	Beta2AR agonist	PfGluPho inh	H9c2 protect	PfGluPho conf	others
CCOC(=O)N1CCN(C(=O)c2ccc3c(c2)sc2nc(-c4ccc(OC)cc4)cn23)CC1	-	-	-	-	-	-	.
O=C(O)c1cc([N+](=O)[O-])c(Sc2nc3ccccc3[nH]2)c([N+](=O)[O-])c1	-	-	-	-	-	-	.
CC(=NOC(=O)Nc1ccc(Cl)cc1)c1ncc(C(F)(F)F)cc1N1CCOCC1	.	-	.	.	.	.	.
N#C/C(=C/c1ccc(N2CCCCCC2)o1)c1ccc(F)cc1	-	-	-	-	-	-	.
O=C(/C=C\c1ccc(-c2ccccc2)o1)c1ccccc1	-	-	-	-	74	-	-
CCCn1c(/N=C/c2ccccc2O)nc2ccccc21	-	.	-	-	-	-	.
N#Cc1cc([N+](=O)[O-])ccc1Oc1cccc(/C=N/NC(=O)c2cccc(Cl)c2)c1	-	.	-	-	119	-	62	Diaph ctr 10uM=60;Diaph ctr 30uM=59
N#CC(C#N)=C1C=CC=CN1/C(=C\c1ccccc1Cl)C(=O)c1ccccc1	-	-	-	105	78	-	57	Diaph ctr 10uM=-;Diaph ctr 30uM=-
ON=C1CCC/C1=C\c1ccco1	.	-	.	.	.	.	.
COC(=O)c1ccc(C=NNC(=O)CCSc2nc3ccccc3s2)cc1	.	-	.	.	.	.	.
Cc1ccc(-c2ccc(/C=N/NC(N)=S)o2)cc1	-	.	-	-	61.6	-	-
O=C(O)c1cc(-c2ccc(-c3ccc(F)cc3)o2)nc2ccccc12	-	.	-	-	93.3	-	-
CC(C)CC(=O)Nc1ccccc1N1CCN(c2ccc(F)cc2)CC1	-	-	-	-	-	-	.
O=C(Nc1nnc(CSCc2ccc(F)cc2)s1)c1cccc([N+](=O)[O-])c1	-	-	-	-	73.0	-	-
Cc1ccc(-n2c(SCC(=O)Nc3cc(C)on3)nc3c(c2=O)SC(C)C3)cc1 (stereo not drawn)	-	-	-	-	84	-	-
COc1ccc(C=NNS(=O)(=O)c2ccc(Br)cc2)cc1COc1ccccc1[N+](=O)[O-]	.	-	.	.	.	.	.
CCN(CC)c1ccc(C=NN2CCN(Cc3ccccc3Cl)CC2)c(O)c1	.	-	.	.	.	.	.
O=C(CCC(=O)Nc1ccc(Cl)cc1Cl)N/N=C/c1ccc([N+](=O)[O-])o1	-	.	-	.	62	-	-
O=C(NN=Cc1cn(Cc2ccccc2)c2ccccc12)c1ccncc1	.	-	.	.	.	.	.
O=C(Nc1ccc2nc(-c3ccc(Br)o3)[nH]c2c1)c1ccco1	-	-	-	-	69.7	-	-
COc1ccccc1NS(=O)(=O)c1ccc(NN=Cc2c(C)nn(-c3ccccc3)c2N2CCCC2)c([N+](=O)[O-])c1	.	-	.	.	.	.	.
Cn1c(C(=O)NCCCN2CCCCCC2)cc2c(=O)n(C)c3ccccc3c21	-	-	-	-	60.0	-	-
COc1cc(CNc2ccc3[nH]c(=O)[nH]c3c2)ccc1OCc1ccc(F)cc1	-	-	-	-	66	-	-
Cc1occc1C(=O)NN=Cc1ccc2c(c1)OCO2	.	-	.	.	.	.	.
CCOc1ccccc1NC(=O)CNC(=O)c1nn(-c2ccc(OC)c(OC)c2)c(=O)c2ccccc12	-	-	-	-	-	-	.
COC(=O)/C(=N/Nc1cccc(C)c1)N1CCCc2ccccc21	-	.	-	-	-	-	.
COc1ccccc1/C=N\NC(=O)c1c(C)nc2ccc(Cl)cn12	-	.	-	-	-	-	-

Bioassay records (PubChem)
